Consider 167 variants from the RNAGym collection of RNA variant scans (doi:10.1002/anie.201605470).

B1: Osa-1-4 twister ribozyme (parent)
chain: CCGCCUAACACUGCCAAUGCCGGUCCCAAGCCCGGAUAAAAGUGGAGGGGGCGG

The variants in the data set derive from B1. As to the kind of experiment: self-cleavage, relative activity (ratio to wild type); higher = more cleavage; co-transcriptional. The method in brief:
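The 48 positions downstream of the cleavage site in a DNA template for a 54-nucleotide Oryza sativa twister ribozyme carried 97 % wild-type base and 1 % of each other base. After in vitro transcription (2 h, 37 °C) with co-transcriptional self-cleavage, the RNA was reverse-transcribed with a template-switching oligonucleotide, PCR-amplified and deep-sequenced. Relative activity is the fraction cleaved, judged by reads with or without upstream sequence and normalised to wild type.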
For the variant C25G G50A, the self-cleavage was 0.12. On to C25G G50C, for which the self-cleavage came out at 0.09. C25G G50U: the self-cleavage amounted to 0.11. With C25G G51U the figure was 0.04. In the case of C25G G51C, the self-cleavage was 0.03. C25G G51A: the self-cleavage came to 0.07. With C25A G44A the figure was 0.05; with C25A G44C, 0.1; with C25A G44U, 0.06.

For C25G U37G, the self-cleavage stood at 0.13. To C25G U37A belongs 0.12; to C25G U37C, 0.12. Take C25U G42C: the self-cleavage worked out at 0.11. C25U G42A: the self-cleavage was 0.22. To C25U G42U belongs 0.05; to C25A G54A, 0.12. Consider C25A G54U, for which the self-cleavage worked out at 0.28. As for C25A G54C, the self-cleavage is 0.08. In the case of C26A C9U, the self-cleavage came to 0.03. Regarding C26A C9G, the self-cleavage was determined as 0.05.

On to C26A C9A, for which the self-cleavage is 0.02. Consider C26A C27U, for which the self-cleavage was determined as 0.03. To C26A C27G belongs 0.03; to C26A C27A, 0.05; to C25U G34U, 0.77. Turning to C25U G34C, the self-cleavage was 0.5.

Regarding C25U G34A, the self-cleavage was determined as 0.85.

Consider C25U U12C, for which the self-cleavage was 0.09.

Turning to C25U U12G, the self-cleavage came out at 0.17. In the case of C25U U12A, the self-cleavage was 0.18. In the case of U24G, the self-cleavage is 0.03. For the variant U24C, the self-cleavage came to 0.53. With C25A G34A the figure was 0.11. On to C25A G34C, for which the self-cleavage stood at 0.06. To C25A G34U belongs 0.11. As to C25U U37A, the self-cleavage was 0.74. Take C25U U37G: the self-cleavage amounted to 0.96. With C25U U37C the figure was 0.95; with C25G G47U, 0.03. For C25G G47A, the self-cleavage came out at 0.05. With C25G G47C, the self-cleavage was found to be 0.02. In the case of C25U G50A, the self-cleavage was 0.87.

For the variant C25U G50U, the self-cleavage was found to be 0.52. In the case of C25U G50C, the self-cleavage came out at 0.23. With C25G G45C, the self-cleavage is 0.03.

As to C25G G45A, the self-cleavage turned out to be 0.03. For the variant C25G G45U, the self-cleavage is 0.02. Take C25U C33G: the self-cleavage amounted to 0.06.

Regarding C25U C33U, the self-cleavage was 0.31. As for C25U C33A, the self-cleavage was found to be 0.06. On to C25U G47A, for which the self-cleavage was found to be 0.09. With C25U G47U, the self-cleavage came out at 0.07.

Consider C25U G47C, for which the self-cleavage is 0.06.

In the case of C25G U12C, the self-cleavage was 0.05. Regarding C25G U12A, the self-cleavage stood at 0.06. In the case of C25G U12G, the self-cleavage came to 0.04. C25A U24C: the self-cleavage worked out at 0.04. For the variant C25A U24G, the self-cleavage stood at 0.04. Take C25A U24A: the self-cleavage was 0.04. To C26A G13U belongs 0.02; to C26A G13C, 0.01. As for C26A G13A, the self-cleavage was found to be 0.02. Regarding C25A G35A, the self-cleavage turned out to be 0.18. Turning to C25A G35U, the self-cleavage was 0.09.

For C25A G35C, the self-cleavage was 0.05. To C26A C31A belongs 0.02; to C26A C31G, 0.03; to C26A C31U, 0.06. With C25U G19C, the self-cleavage was found to be 0.04. In the case of C25U G19A, the self-cleavage stood at 0.14. To C25U G19U belongs 0.08; to C25U C52A, 0.66; to C25U C52G, 0.8. C25U C52U: the self-cleavage came out at 0.9. Regarding C25G C27A, the self-cleavage was 0.02.

C25G C27G: the self-cleavage was found to be 0.07. As to C25G C27U, the self-cleavage is 0.07. Regarding C25U G35A, the self-cleavage amounted to 0.87. In the case of C25U G35C, the self-cleavage is 0.09. To C25U G35U belongs 0.72.

On to C25A G48A, for which the self-cleavage was 0.03. Turning to C25A G48C, the self-cleavage was determined as 0.03. Turning to C25A G48U, the self-cleavage turned out to be 0.03.

As to C25U G54C, the self-cleavage is 0.31. Turning to C25U G54U, the self-cleavage turned out to be 0.56. Regarding C25U G54A, the self-cleavage turned out to be 0.34. For the variant C26A G34A, the self-cleavage worked out at 0.05. To C26A G34C belongs 0.05.

Consider C26A G34U, for which the self-cleavage worked out at 0.04.

Take C25A G47C: the self-cleavage was 0.03. Turning to C25A G47A, the self-cleavage came to 0.04. C25A G47U: the self-cleavage was found to be 0.04. For the variant C25U G30U, the self-cleavage is 0.05.

Take C25U G30C: the self-cleavage stood at 0.03. Turning to C25U G30A, the self-cleavage turned out to be 0.03. As to U24C U37G, the self-cleavage was found to be 0.55. As for U24C U37C, the self-cleavage amounted to 0.51. On to U24C U37A, for which the self-cleavage was 0.45.

In the case of C25G C31A, the self-cleavage is 0.02. C25G C31U: the self-cleavage came to 0.05.

Take C25G C31G: the self-cleavage was 0.23.

For C26A G44U, the self-cleavage is 0.05. Regarding C26A G44A, the self-cleavage amounted to 0.05. C26A G44C: the self-cleavage was found to be 0.05. Consider C25A G19C, for which the self-cleavage amounted to 0.03. As to C25A G19U, the self-cleavage was determined as 0.04. With C25A G19A the figure was 0.06; with C25G C33G, 0.04. Turning to C25G C33A, the self-cleavage was found to be 0.03. Consider C25G C33U, for which the self-cleavage was 0.06. C26A: the self-cleavage worked out at 0.06. As to C25U G48U, the self-cleavage is 0.04. For the variant C25U G48A, the self-cleavage amounted to 0.07. As for C25U G48C, the self-cleavage was 0.06. For the variant C26A G35C, the self-cleavage worked out at 0.04.

On to C26A G35U, for which the self-cleavage was found to be 0.04.

As for C26A G35A, the self-cleavage was determined as 0.06.

For the variant C25A C27G, the self-cleavage stood at 0.03. As to C25A C27U, the self-cleavage was 0.03. To C25A C27A belongs 0.06. With C25U G23C the figure was 0.06; with C25U G23U, 0.05. Turning to C25U G23A, the self-cleavage is 0.11. Take C25U C27G: the self-cleavage is 0.06. As for C25U C27A, the self-cleavage is 0.06. As for C25U C27U, the self-cleavage was found to be 0.17. As for C25A U18C, the self-cleavage is 0.15.

C25A U18A: the self-cleavage worked out at 0.1. With C25A U18G the figure was 0.35; with C26A C52U, 0.07. For C26A C52A, the self-cleavage came to 0.08. With C26A C52G, the self-cleavage was 0.08. With C25A U43A the figure was 0.06; with C25A U43G, 0.06. Take C25A U43C: the self-cleavage came out at 0.06. Regarding C25A G49A, the self-cleavage is 0.13. On to C25A G49C, for which the self-cleavage is 0.04.

C25A G49U: the self-cleavage amounted to 0.82.

Take C26A G19C: the self-cleavage was 0.02. On to C26A G19A, for which the self-cleavage stood at 0.04. Regarding C26A G19U, the self-cleavage was determined as 0.03. Regarding C25G G34U, the self-cleavage amounted to 0.07.

As for C25G G34C, the self-cleavage stood at 0.06. Take C25G G34A: the self-cleavage came out at 0.08. C25U C26G: the self-cleavage worked out at 0.08.

Regarding C25U C26A, the self-cleavage is 0.04. Turning to C25U C26U, the self-cleavage was 0.21. For C25A G30U, the self-cleavage was determined as 0.02.

For the variant C25A G30A, the self-cleavage amounted to 0.02. For the variant C25A G30C, the self-cleavage was determined as 0.02. As to C25U G13C, the self-cleavage stood at 0.02. To C25U G13U belongs 0.03; to C25U G13A, 0.07.

Regarding C25A G50U, the self-cleavage turned out to be 0.42.

Consider C25A G50A, for which the self-cleavage turned out to be 0.59.

In the case of C25A G50C, the self-cleavage was 0.27. C25G C52G: the self-cleavage came to 0.12. On to C25G C52A, for which the self-cleavage came to 0.08. With C25G C52U the figure was 0.11; with C25G G22A, 0.09.

As for C25G G22C, the self-cleavage was found to be 0.03. As for C25G G22U, the self-cleavage was found to be 0.06. For the variant C25G G42C, the self-cleavage amounted to 0.06. C25G G42U: the self-cleavage is 0.02.

For C25G G42A, the self-cleavage was found to be 0.09. With C26A C32U, the self-cleavage stood at 0.01.

For the variant C26A C32G, the self-cleavage worked out at 0.03.
